Results published in ChEMBL document CHEMBL3244301, “Novel analgesic-antiinflammatory salicylates” (J Med Chem, 1978).
Converted amounts (≈) assume the structure as drawn. The source made the active and inactive calls. The rule behind the calls is not given here.

Experiments:
Rattus norvegicus [1] = test: Antiinflammatory activity against carrageenan-induced foot edema in rat administered via gastric gavage; format: functional; conditions: po
Method in brief: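 Rats, six per dose level, received drug as an aqueous suspension by gastric gavage before carrageenan-induced foot edema was measured. The highest dose given was 400 mg/kg.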

Rattus norvegicus [2] = test: Antiinflammatory activity against carrageenan-induced foot edema in rat at 400 mg/kg administered via gastric gavage; format: functional, organism-based; set-up: dose 400 mg/kg
Method in brief: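 Carrageenan-induced foot edema in rats. Drugs were given as an aqueous suspension by gastric gavage to six rats at each dose level.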

Rattus norvegicus [3] = test: Analgesic activity in po dosed rat assessed as inhibition of yeast-induced inflammatory pain; format: functional
Rattus norvegicus [4] = test: Analgesic activity in po dosed rat assessed as inhibition of adjuvant-induced arthritis pain; format: functional
Canis familiaris = test: Analgesic activity in po dosed dog knee joint pain model; format: functional; conditions: Canis lupus familiaris
Rattus norvegicus [5] = test: Toxicity in po dosed rat assessed as intestinal perforating ulcer; format: organism-based; conditions: in vivo
[6] = target: Cyclooxygenase (Homo sapiens) (UniProt P35354+P23219)
Rattus norvegicus [7] = test: Toxicity in po dosed rat assessed as gastric hemorrhage; format: organism-based, Stomach; conditions: in vivo
Rattus norvegicus [8] = test: Antipyretic activity in po dosed rat; format: functional
Rattus norvegicus [9] = test: Toxicity in rat assessed as intestinal perforating ulcer at 1024 mg/kg, po; format: organism-based; set-up: dose 1024 mg/kg, route oral; conditions: in vivo
Rattus norvegicus [10] = test: Toxicity in rat assessed as gastric hemorrhage at 256 mg/kg, po; format: organism-based, Stomach; set-up: dose 256 mg/kg, route oral; conditions: in vivo
[11] = Drug excretion in human urine after 96 hrs; format: ADME, tissue-based; conditions: read-out: Drug excretion
[12] = Plasma concentration in human at 500 mg, po after 2 hrs
[13] = Plasma concentration in human at 250 mg, po after 2 hrs

SMILES: CC(=O)Oc1ccc(-c2ccc(F)cc2F)cc1C(=O)O
- ED50 (Rattus norvegicus [1]): 27 mg/kg

SMILES: O=C(O)c1c(O)cccc1-c1ccccc1
- Activity (Rattus norvegicus [2]): inactive

SMILES: CCCCOC(=O)Oc1ccc(-c2ccc(F)cc2F)cc1C(=O)O
- ED50 (Rattus norvegicus [1]): 12 mg/kg

SMILES: O=C(O)c1cc(-c2c(F)c(F)c(F)c(F)c2F)ccc1O
- ED50 (Rattus norvegicus [1]): 20 mg/kg

SMILES: O=C(O)c1cc(-c2ccccc2F)ccc1O
- ED50 (Rattus norvegicus [1]): 20 mg/kg

SMILES: O=C(O)c1ccc(C(F)(F)F)cc1O
- Activity (Rattus norvegicus [2]): inactive

SMILES: Cc1cc(-c2ccccc2)cc(C(=O)O)c1O
- ED50 (Rattus norvegicus [1]): 60 mg/kg

SMILES: O=C(O)c1cccc(-c2ccc(Cl)cc2)c1O
- Activity (Rattus norvegicus [2]): inactive

SMILES: CC(=O)Oc1ccc(-c2ccccc2)cc1C(=O)O
- ED50 (Rattus norvegicus [1]): 170 mg/kg

SMILES: CC1=C(CC(=O)O)c2cc(F)ccc2/C1=C\c1ccc([S+](C)[O-])cc1 (centres undefined) [SULINDAC]
- ED50 (Rattus norvegicus [3]): 1.7 mg/kg
- ED50 (Rattus norvegicus [4]): 0.55 mg/kg
- ED50 (Canis familiaris): 45 mg/kg
- ED50 (Rattus norvegicus [5]): 69 mg/kg
- ED50 [6]: inactive
- ED50 (Rattus norvegicus [7]): 27 mg/kg
- ED50 (Rattus norvegicus [8]): 2.9 mg/kg

SMILES: Cc1cc(-c2ccc(F)cc2)cc(C(=O)O)c1O
- ED50 (Rattus norvegicus [1]): 60 mg/kg

SMILES: O=C(O)c1ccc(F)cc1O
- ED50 (Rattus norvegicus [1]): 400 mg/kg

SMILES: CC(=O)Oc1ccccc1C(=O)O [ASPIRIN]
- ED50 (Rattus norvegicus [3]): 87 mg/kg
- ED50 (Rattus norvegicus [4]): 78 mg/kg
- ED50 (Canis familiaris): 68 mg/kg
- ED50 (Rattus norvegicus [1]): 89 mg/kg
- ED50 [6]: 13 µg/mL (≈ 72.2 µM)
- Activity (Rattus norvegicus [9]): Non-toxic
- ED50 (Rattus norvegicus [7]): 81 mg/kg
- ED50 (Rattus norvegicus [8]): 40 mg/kg

SMILES: O=C(O)c1cc(-c2ccccc2)c(Cl)cc1O
- Activity (Rattus norvegicus [2]): inactive

SMILES: O=C(O)c1ccc(-c2ccc(F)cc2)cc1O
- ED50 (Rattus norvegicus [1]): 400 mg/kg

SMILES: O=C(O)c1cc(C2CCCCC2)ccc1O
- Activity (Rattus norvegicus [2]): inactive

SMILES: CC(=O)Oc1c(F)cccc1C(=O)O
- ED50 (Rattus norvegicus [1]): 281 mg/kg

SMILES: CCCCOC(=O)Oc1ccc(-c2ccc(F)cc2)cc1C(=O)O
- ED50 (Rattus norvegicus [1]): 25 mg/kg

SMILES: O=C(O)c1cccc(F)c1O
- ED50 (Rattus norvegicus [1]): 90 mg/kg

SMILES: CCCc1cc(-c2ccc(F)cc2)cc(C(=O)O)c1O
- Activity (Rattus norvegicus [2]): inactive

SMILES: O=C(O)c1cc(-c2cccc(F)c2)ccc1O
- ED50 (Rattus norvegicus [1]): 40 mg/kg

SMILES: CC(=O)Oc1cc(C(F)(F)F)ccc1C(=O)O [TRIFLUSAL]
- ED50 (Rattus norvegicus [1]): 155 mg/kg

SMILES: CCOC(=O)Oc1ccc(-c2ccc(F)cc2F)cc1C(=O)O
- ED50 (Rattus norvegicus [1]): 30 mg/kg

SMILES: O=C(O)c1cc(F)ccc1O
- ED50 (Rattus norvegicus [1]): 120 mg/kg

SMILES: Cc1cc(-c2ccc(O)c(C(=O)O)c2)ccc1F
- Activity (Rattus norvegicus [2]): inactive

SMILES: O=C(O)c1ccccc1O [SALICYLIC ACID]
- ED50 (Rattus norvegicus [1]): 77 mg/kg

SMILES: CC(C)Cc1ccc(C(C)C(=O)O)cc1 (centres undefined) [IBUPROFEN]
- ED50 (Rattus norvegicus [3]): 2.6 mg/kg
- ED50 (Rattus norvegicus [4]): 28 mg/kg
- ED50 (Rattus norvegicus [5]): < 256 mg/kg
- ED50 (Rattus norvegicus [7]): < 16 mg/kg
- ED50 (Rattus norvegicus [8]): 5.9 mg/kg

SMILES: O=C(O)c1cc(-c2ccc(C(F)(F)F)cc2)ccc1O
- ED50 (Rattus norvegicus [1]): 50 mg/kg

SMILES: O=C(O)c1cc(-c2ccc(F)cc2F)ccc1O [DIFLUNISAL]
- Activity (Rattus norvegicus [10]): Non-toxic
- ED50 (Rattus norvegicus [3]): 4.6 mg/kg
- ED50 (Rattus norvegicus [4]): 10.4 mg/kg
- dose excreted at 96 h [11]: 95%
- ED50 (Canis familiaris): 24 mg/kg
- ED50 (Rattus norvegicus [5]): 520 mg/kg
- ED50 (Rattus norvegicus [1]): 9.8 mg/kg
- concentration at 2 h [12]: 99 µg/mL
- ED50 [6]: 0.6 µg/mL (≈ 2.4 µM)
- concentration at 2 h [13]: 30 µg/mL
- ED50 (Rattus norvegicus [8]): 27.8 mg/kg

SMILES: O=C(O)c1cc(-c2ccccc2)ccc1O
- ED50 (Rattus norvegicus [1]): 54 mg/kg

SMILES: Cc1cc(F)ccc1-c1ccc(O)c(C(=O)O)c1
- ED50 (Rattus norvegicus [1]): 76 mg/kg

SMILES: O=C(O)c1cc(-c2ccc(Cl)cc2)ccc1O
- ED50 (Rattus norvegicus [1]): 24 mg/kg

SMILES: O=C(O)c1cc(-c2ccccc2)cc(F)c1O
- ED50 (Rattus norvegicus [1]): 110 mg/kg

SMILES: O=C(O)c1cc(-c2ccc(I)cc2)ccc1O
- ED50 (Rattus norvegicus [1]): 120 mg/kg

SMILES: O=C(O)c1c(O)cccc1F
- Activity (Rattus norvegicus [2]): inactive

SMILES: O=C(O)c1cc(-c2ccc(F)cc2)ccc1O
- ED50 (Rattus norvegicus [1]): 14 mg/kg

SMILES: COc1cc(-c2ccc(O)c(C(=O)O)c2)ccc1F
- Activity (Rattus norvegicus [2]): inactive

SMILES: O=C(O)c1ccc(-c2ccccc2)cc1O
- ED50 (Rattus norvegicus [1]): 150 mg/kg

SMILES: O=C(O)c1cccc(-c2ccccc2)c1O
- ED50 (Rattus norvegicus [1]): 130 mg/kg

SMILES: CC(=O)Oc1ccc(-c2ccc(F)cc2)cc1C(=O)O [FLUFENISAL]
- ED50 (Rattus norvegicus [3]): 35 mg/kg
- ED50 (Rattus norvegicus [4]): 40 mg/kg
- ED50 (Rattus norvegicus [5]): > 512 mg/kg
- ED50 (Rattus norvegicus [1]): 24 mg/kg
- ED50 [6]: 10 µg/mL (≈ 36.5 µM)
- ED50 (Rattus norvegicus [7]): > 512 mg/kg
- ED50 (Rattus norvegicus [8]): 160 mg/kg

SMILES: COc1ccc2c(c1)c(CC(=O)O)c(C)n2C(=O)c1ccc(Cl)cc1 [INDOMETHACIN]
- ED50 (Rattus norvegicus [3]): 2.2 mg/kg
- ED50 (Rattus norvegicus [4]): 0.27 mg/kg
- ED50 (Canis familiaris): 1.7 mg/kg
- ED50 (Rattus norvegicus [5]): 5.2 mg/kg
- ED50 (Rattus norvegicus [7]): 5.4 mg/kg
- ED50 (Rattus norvegicus [8]): 1.8 mg/kg
